# Assay results as given in ChEMBL document CHEMBL4689842, “EUbOPEN Chemogenomics Library wave 1” (2021).
# What was measured:
# HEK-293T = assay: Multiplex assay against HEK293T; assay type: toxicity, cell-based; settings: human;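 for Population Tubulin-Different-Phenotype (%): share of the cells with healthy nuclei that show this phenotype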
# Outline: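 Phenotypes for tubulin, mitochondrial mass and membrane permeability are expressed as per cents of healthy-nucleus cells. Cells were stained live at seeding with Hoechst33342, BioTracker Green Microtubule Cytoskeleton Dye, MitoTracker Red and Annexin V Alexa Fluor 680, then imaged after compound addition on a CQ1 microscope at 37°C and 5% CO2. Machine-learning gating in CellPathfinder separated Hoechst high-intensity objects from normal cells, divided normal cells by nuclear state (healthy, pyknosed, fragmented) and divided pyknosed cells into mitotic or apoptotic.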
# Fibroblast = assay: Incucyte cell viability with human fibroblast; assay type: toxicity, cell-based; settings: 10 µM, compound concentration 10 uM; note: filed as whole numbers so only -1 and 0 and 1 occur
# [1] = 12 h, 1 µM, compound concentration 1 uM, replicate 1
# [2] = 12 h, 1 µM, compound concentration 1 uM, replicate 2
# [3] = 12 h, 10 µM, compound concentration 10 uM, replicate 1
# [4] = 12 h, 10 µM, compound concentration 10 uM, replicate 2
# [5] = 24 h, 1 µM, compound concentration 1 uM, replicate 1
# [6] = 24 h, 1 µM, compound concentration 1 uM, replicate 2
# [7] = 24 h, 10 µM, compound concentration 10 uM, replicate 1
# [8] = 24 h, 10 µM, compound concentration 10 uM, replicate 2
# [9] = 48 h, 1 µM, compound concentration 1 uM, replicate 1
# [10] = 48 h, 1 µM, compound concentration 1 uM, replicate 2
# [11] = 48 h, 10 µM, compound concentration 10 uM, replicate 1
# [12] = 48 h, 10 µM, compound concentration 10 uM, replicate 2
smiles,measurement,setting,value
COc1ccc(NS(=O)(=O)c2sc3ccc(Cl)cc3c2C)cc1N1CCNCC1.Cl,Population Apoptotic (%),HEK-293T; [1],40%
same,Population Fragmented Nuclei (%),HEK-293T; [1],17%
same,Population Healthy Nuclei (%),HEK-293T; [1],36%
same,Population Hoechst High Intensity Objects (%),HEK-293T; [1],35%
same,Population Membrane Permeable-Phenotype (%),HEK-293T; [1],5%
same,Population Mitochondria Different-Phenotype (%),HEK-293T; [1],66%
same,Population Mitotic Cells (%),HEK-293T; [1],59%
same,Population Normal (%),HEK-293T; [1],64%
same,Population Pyknosed Nuclei (%),HEK-293T; [1],45%
same,Population Tubulin-Different-Phenotype (%),HEK-293T; [1],32%
same,Total Cell Count,HEK-293T; [1],385
same,Population Apoptotic (%),HEK-293T; [2],15%
same,Population Fragmented Nuclei (%),HEK-293T; [2],5%
same,Population Healthy Nuclei (%),HEK-293T; [2],41%
same,Population Hoechst High Intensity Objects (%),HEK-293T; [2],3%
same,Population Membrane Permeable-Phenotype (%),HEK-293T; [2],15%
same,Population Mitochondria Different-Phenotype (%),HEK-293T; [2],25%
same,Population Mitotic Cells (%),HEK-293T; [2],84%
same,Population Normal (%),HEK-293T; [2],96%
same,Population Pyknosed Nuclei (%),HEK-293T; [2],53%
same,Population Tubulin-Different-Phenotype (%),HEK-293T; [2],39%
same,Total Cell Count,HEK-293T; [2],233
same,Population Apoptotic (%),HEK-293T; [3],71%
same,Population Fragmented Nuclei (%),HEK-293T; [3],7%
same,Population Healthy Nuclei (%),HEK-293T; [3],33%
same,Population Hoechst High Intensity Objects (%),HEK-293T; [3],12%
same,Population Membrane Permeable-Phenotype (%),HEK-293T; [3],4%
same,Population Mitochondria Different-Phenotype (%),HEK-293T; [3],99%
same,Population Mitotic Cells (%),HEK-293T; [3],28%
same,Population Normal (%),HEK-293T; [3],87%
same,Population Pyknosed Nuclei (%),HEK-293T; [3],59%
same,Total Cell Count,HEK-293T; [3],350
same,Population Apoptotic (%),HEK-293T; [4],57%
same,Population Fragmented Nuclei (%),HEK-293T; [4],3%
same,Population Healthy Nuclei (%),HEK-293T; [4],16%
same,Population Hoechst High Intensity Objects (%),HEK-293T; [4],4%
same,Population Membrane Permeable-Phenotype (%),HEK-293T; [4],6%
same,Population Mitochondria Different-Phenotype (%),HEK-293T; [4],86%
same,Population Mitotic Cells (%),HEK-293T; [4],42%
same,Population Normal (%),HEK-293T; [4],95%
same,Population Pyknosed Nuclei (%),HEK-293T; [4],79%
same,Population Tubulin-Different-Phenotype (%),HEK-293T; [4],96%
same,Total Cell Count,HEK-293T; [4],186
same,Population Apoptotic (%),HEK-293T; [5],46%
same,Population Fragmented Nuclei (%),HEK-293T; [5],21%
same,Population Healthy Nuclei (%),HEK-293T; [5],40%
same,Population Hoechst High Intensity Objects (%),HEK-293T; [5],39%
same,Population Membrane Permeable-Phenotype (%),HEK-293T; [5],2%
same,Population Mitochondria Different-Phenotype (%),HEK-293T; [5],61%
same,Population Mitotic Cells (%),HEK-293T; [5],53%
same,Population Normal (%),HEK-293T; [5],60%
same,Population Pyknosed Nuclei (%),HEK-293T; [5],38%
same,Population Tubulin-Different-Phenotype (%),HEK-293T; [5],43%
same,Total Cell Count,HEK-293T; [5],399
same,Population Apoptotic (%),HEK-293T; [6],22%
same,Population Fragmented Nuclei (%),HEK-293T; [6],4%
same,Population Healthy Nuclei (%),HEK-293T; [6],58%
same,Population Hoechst High Intensity Objects (%),HEK-293T; [6],2%
same,Population Membrane Permeable-Phenotype (%),HEK-293T; [6],4%
same,Population Mitochondria Different-Phenotype (%),HEK-293T; [6],36%
same,Population Mitotic Cells (%),HEK-293T; [6],77%
same,Population Normal (%),HEK-293T; [6],97%
same,Population Pyknosed Nuclei (%),HEK-293T; [6],36%
same,Population Tubulin-Different-Phenotype (%),HEK-293T; [6],54%
same,Total Cell Count,HEK-293T; [6],278
same,Population Apoptotic (%),HEK-293T; [7],74%
same,Population Fragmented Nuclei (%),HEK-293T; [7],10%
same,Population Healthy Nuclei (%),HEK-293T; [7],34%
same,Population Hoechst High Intensity Objects (%),HEK-293T; [7],21%
same,Population Membrane Permeable-Phenotype (%),HEK-293T; [7],4%
same,Population Mitochondria Different-Phenotype (%),HEK-293T; [7],98%
same,Population Mitotic Cells (%),HEK-293T; [7],25%
same,Population Normal (%),HEK-293T; [7],78%
same,Population Pyknosed Nuclei (%),HEK-293T; [7],54%
same,Population Tubulin-Different-Phenotype (%),HEK-293T; [7],97%
same,Total Cell Count,HEK-293T; [7],356
same,Population Apoptotic (%),HEK-293T; [8],90%
same,Population Fragmented Nuclei (%),HEK-293T; [8],4%
same,Population Healthy Nuclei (%),HEK-293T; [8],25%
same,Population Hoechst High Intensity Objects (%),HEK-293T; [8],8%
same,Population Membrane Permeable-Phenotype (%),HEK-293T; [8],2%
same,Population Mitochondria Different-Phenotype (%),HEK-293T; [8],97%
same,Population Mitotic Cells (%),HEK-293T; [8],9%
same,Population Normal (%),HEK-293T; [8],91%
same,Population Pyknosed Nuclei (%),HEK-293T; [8],70%
same,Total Cell Count,HEK-293T; [8],187
same,Population Apoptotic (%),HEK-293T; [9],47%
same,Population Fragmented Nuclei (%),HEK-293T; [9],23%
same,Population Healthy Nuclei (%),HEK-293T; [9],51%
same,Population Hoechst High Intensity Objects (%),HEK-293T; [9],29%
same,Population Membrane Permeable-Phenotype (%),HEK-293T; [9],1%
same,Population Mitochondria Different-Phenotype (%),HEK-293T; [9],37%
same,Population Mitotic Cells (%),HEK-293T; [9],52%
same,Population Normal (%),HEK-293T; [9],70%
same,Population Pyknosed Nuclei (%),HEK-293T; [9],25%
same,Population Tubulin-Different-Phenotype (%),HEK-293T; [9],32%
same,Total Cell Count,HEK-293T; [9],493
same,Population Apoptotic (%),HEK-293T; [10],15%
same,Population Fragmented Nuclei (%),HEK-293T; [10],4%
same,Population Healthy Nuclei (%),HEK-293T; [10],81%
same,Population Hoechst High Intensity Objects (%),HEK-293T; [10],4%
same,Population Membrane Permeable-Phenotype (%),HEK-293T; [10],3%
same,Population Mitochondria Different-Phenotype (%),HEK-293T; [10],9%
same,Population Mitotic Cells (%),HEK-293T; [10],84%
same,Population Normal (%),HEK-293T; [10],95%
same,Population Pyknosed Nuclei (%),HEK-293T; [10],14%
same,Population Tubulin-Different-Phenotype (%),HEK-293T; [10],41%
same,Total Cell Count,HEK-293T; [10],485
same,Population Fragmented Nuclei (%),HEK-293T; [11],13%
same,Population Healthy Nuclei (%),HEK-293T; [11],39%
same,Population Hoechst High Intensity Objects (%),HEK-293T; [11],26%
same,Population Membrane Permeable-Phenotype (%),HEK-293T; [11],0%
same,Population Mitochondria Different-Phenotype (%),HEK-293T; [11],100%
same,Population Normal (%),HEK-293T; [11],73%
same,Population Pyknosed Nuclei (%),HEK-293T; [11],47%
same,Population Tubulin-Different-Phenotype (%),HEK-293T; [11],95%
same,Total Cell Count,HEK-293T; [11],367
same,Population Apoptotic (%),HEK-293T; [12],77%
same,Population Fragmented Nuclei (%),HEK-293T; [12],4%
same,Population Healthy Nuclei (%),HEK-293T; [12],28%
same,Population Hoechst High Intensity Objects (%),HEK-293T; [12],15%
same,Population Membrane Permeable-Phenotype (%),HEK-293T; [12],6%
same,Population Mitochondria Different-Phenotype (%),HEK-293T; [12],95%
same,Population Mitotic Cells (%),HEK-293T; [12],22%
same,Population Normal (%),HEK-293T; [12],84%
same,Population Pyknosed Nuclei (%),HEK-293T; [12],67%
same,Population Tubulin-Different-Phenotype (%),HEK-293T; [12],91%
same,Total Cell Count,HEK-293T; [12],188
same,Growth Rate,"Fibroblast; 0 h, replicate number 1, timepoint 0 hours",1
same,Growth Rate,"Fibroblast; 6 h, replicate number 1, timepoint 6 hours",1
same,Growth Rate,"Fibroblast; 6 h, replicate number 2, timepoint 6 hours",0
same,Growth Rate,"Fibroblast; 12 h, replicate number 1, timepoint 12 hours",0
same,Growth Rate,"Fibroblast; 18 h, replicate number 1, timepoint 18 hours",0
same,Growth Rate,"Fibroblast; 24 h, replicate number 1, timepoint 24 hours",0
